Laboratory results published in ChEMBL document CHEMBL1765023, “Acetyl analogs of combretastatin A-4: synthesis and biological studies” (Bioorg Med Chem, 2011).
≈ marks a conversion by molar mass, not a printed value.

Experiments:
L1210 = assay: Cytotoxicity against mouse L1210 cells by MTT assay; type: functional, cell-based
B16 = assay: Cytotoxicity against mouse B16 cells by MTT assay; type: functional, cell-based
[1] = Induction of microtubule depolymerization in […] cells for 18 hrs by indirect immunofluorescence microscopic analysis; type: cell-based
How it was run: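 Uses A-10 cells, a non-transformed line that arrests in interphase under microtubule-targeting agents. Cells were treated for 18 h and interphase microtubules were visualized by indirect immunofluorescence microscopy, with vehicle-treated controls. Depolymerization was screened at concentrations below 30 µM. For EC50, a range of concentrations was tested, and EC50 is the concentration causing 50% loss of cellular microtubules by microscopy.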

[2] = Ratio of EC50 for microtubule depolymerization in […] cells to IC50 for human MDA-MB-435 cells
[3] = Solubility of the compound in water by multiscreen solubility; type: physicochemical
How it was run: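 Aqueous solubility was measured with a modified Multiscreen Solubility filter-plate protocol. The assay ceiling is 500 µM, and two independent experiments were run.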

Mus musculus [4] = assay: Toxicity in DBA2 mouse assessed as change in color, weight and size in spleen at 75 mg/kg, ip QD administered on alternate days for 17 days measured on day 23 relative to control; type: organism-based; set-up: dose 75 mg/kg, route intraperitoneal; conditions: in vivo, 408 h
How it was run: (§1)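 Healthy female DBA2 mice, 5–7 weeks old, five per group, received 75 mg/kg ip on days 1, 5, 9, 13 and 17. Vehicle was PET (PEG400/ethanol/Tween 80, 6:3:1), 5% glucose and DMSO, with final ethanol 15% and DMSO 10%. Controls received 100 µL vehicle. Body weight was measured every other day. At sacrifice on day 23, blood counts (hematocrit, WBC, granulocytes, platelets) and liver, kidney and spleen appearance and weight were assessed.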

Mus musculus [5] = assay: Toxicity in DBA2 mouse assessed as change in granulocyte count at 75 mg/kg, ip QD administered on alternate days for 17 days measured on day 23 relative to control; type: organism-based; set-up: dose 75 mg/kg, route intraperitoneal; conditions: in vivo, 408 h; how it was run: as §1
Mus musculus [6] = assay: Toxicity in DBA2 mouse assessed as change in hematocrit at 75 mg/kg, ip QD administered on alternate days for 17 days measured on day 23 relative to control; type: organism-based; set-up: dose 75 mg/kg, route intraperitoneal; conditions: in vivo, 408 h; how it was run: as §1
Mus musculus [7] = assay: Toxicity in DBA2 mouse assessed as change in white blood count at 75 mg/kg, ip QD administered on alternate days for 17 days measured on day 23 relative to control; type: organism-based; set-up: dose 75 mg/kg, route intraperitoneal; conditions: in vivo, 408 h; how it was run: as §1
Mus musculus [8] = assay: Toxicity in DBA2 mouse assessed as change in color, weight and size in kidney at 75 mg/kg, ip QD administered on alternate days for 17 days measured on day 23 relative to control; type: organism-based; set-up: dose 75 mg/kg, route intraperitoneal; conditions: in vivo, 408 h; how it was run: as §1
Mus musculus [9] = assay: Toxicity in DBA2 mouse assessed as change in body weight at 75 mg/kg, ip QD administered on alternate days for 17 days measured on day 23 relative to control; type: organism-based; set-up: dose 75 mg/kg, route intraperitoneal; conditions: in vivo, 408 h; how it was run: as §1
Mus musculus [10] = assay: Toxicity in DBA2 mouse assessed as change in color, weight and size in liver at 75 mg/kg, ip QD administered on alternate days for 17 days measured on day 23 relative to control; type: organism-based; set-up: dose 75 mg/kg, route intraperitoneal; conditions: in vivo, 408 h; how it was run: as §1
Mus musculus [11] = assay: Toxicity in DBA2 mouse assessed as change in platelet count at 75 mg/kg, ip QD administered on alternate days for 17 days measured on day 23 relative to control; type: organism-based; set-up: dose 75 mg/kg, route intraperitoneal; conditions: in vivo, 408 h; how it was run: as §1

SMILES | IC50 (L1210) [µM] | IC50 (B16) [µM] | also measured
COc1ccc(OC)c(/C=C(/C(C)=O)c2cc(OC)c(OC)c(OC)c2)c1 | 3.7 | 4 | –
COc1ccc(/C=C(/C(C)=O)c2cc(OC)c(OC)c(OC)c2)cc1OC | 37 | 42 | –
COc1cc(OC)c(/C=C(/C(C)=O)c2cc(OC)c(OC)c(OC)c2)c(OC)c1 | 3.7 | > 100 | –
COc1cc(/C=C(/C(C)=O)c2cc(OC)c(OC)c(OC)c2)cc(OC)c1OC | 7.2 | 23 | –
COc1ccc(/C=C(/C(C)=O)c2cc(OC)c(OC)c(OC)c2)cc1O[Si](C)(C)C(C)(C)C | 0.18 | 5.1 | –
COc1cc(/C(=C\c2ccc([N+](=O)[O-])cc2)C(C)=O)cc(OC)c1OC | 18 | 18 | –
COc1cc(/C(=C\c2cccc([N+](=O)[O-])c2)C(C)=O)cc(OC)c1OC | 3.3 | 3.8 | –
COc1cc(/C(=C\c2ccc(Cl)cc2)C(C)=O)cc(OC)c1OC | 5 | 7.4 | –
COc1cc(/C(=C\c2cccc(Br)c2)C(C)=O)cc(OC)c1OC | 35 | 39 | –
COc1cc(/C(=C\c2ccc(Br)cc2)C(C)=O)cc(OC)c1OC | 4 | 19 | –
COc1cc(/C(=C\c2ccc(C#N)cc2)C(C)=O)cc(OC)c1OC | 8 | 29 | –
COc1cc(/C(=C\c2ccc(F)cc2)C(C)=O)cc(OC)c1OC | 43 | 65 | –
COc1ccc(/C=C(/C(C)=O)c2cc(OC)c(OC)c(OC)c2)cc1 | 0.38 | 7.3 | EC50 [1]: 18.6 µM; Ratio [2]: 53; solubility [3]: 319 µM (≈ 109 µg/mL)
COc1ccccc1/C=C(/C(C)=O)c1cc(OC)c(OC)c(OC)c1 | 40 | 41 | –
COc1cccc(/C=C(/C(C)=O)c2cc(OC)c(OC)c(OC)c2)c1 | 39 | 31 | –
COc1cc(/C(=C\c2ccc(C)cc2)C(C)=O)cc(OC)c1OC | 0.36 | 2.9 | Activity (Mus musculus [4]): Non-toxic; EC50 [1]: 5.6 µM; Ratio [2]: 59; Activity (Mus musculus [5]): Non-toxic; Activity (Mus musculus [6]): Non-toxic; solubility [3]: 443 µM (≈ 145 µg/mL); Activity (Mus musculus [7]): Non-toxic; Activity (Mus musculus [8]): Non-toxic; Activity (Mus musculus [9]): Non-toxic; Activity (Mus musculus [10]): Non-toxic; Activity (Mus musculus [11]): Non-toxic
COc1cc(/C(=C\c2ccccc2)C(C)=O)cc(OC)c1OC | 5.4 | 25 | –
COc1cc(/C(=C\c2ccc(Cl)c(Cl)c2)C(C)=O)cc(OC)c1OC | 4 | 6.4 | –
COc1ccc(/C=C(/C(C)=O)c2cc(OC)c(OC)c(OC)c2)cc1[N+](=O)[O-] | 3.1 | 3.8 | –
